Assay outcomes deposited in PubChem BioAssay by several laboratories.
An excerpt weighted towards active compounds, which were near 3.8% of everything screened.
Lipid droplet: hepatic lipid droplet formation modulation; 0.4% of 240,000 active; inhibition, % at 6.5 µM; AML12 mouse hepatocytes, oleate lipid droplets, BODIPY imaging;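 active means lipid droplet intensity inhibited by at least 50%, with more than 500 cells counted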
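Technique: fluorescence imaging, 20x objective, two fields per well / Assay system: AML12 hepatocytes (mouse) / Measure: % inhibition of lipid droplet signal / Doses: 6.5 µM single-point dosing / Incubation: overnight exposure / Reagent: 100 µM oleic acid challenge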
RGS4 act: potentiators or activators of RGS4. 0.92% of 310,000 active. HEK293 M3R/inducible RGS4, carbachol calcium flux Fluo4; active compounds read low. B-score at 10 µM;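 active means B-score of the integrated calcium signal more than 4 SD below the library mean, with starting fluorescence not abnormally high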;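 further: negative B-score means reduced calcium response which marks RGS4 activation or potentiation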
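System – HEK293 FlpIn-TREx cells, stable M3R, doxycycline-inducible RGS4 · Reagent – ECmax carbachol challenge · Times – compound preincubation 20 min at room temperature before agonist · Technique – Fluo4 fluorescence kinetic imaging of calcium · Measure – B score of integrated Fluo4 ratio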
MrgX1 antagonist: human MrgX1 receptor antagonism, primary screen; Q96LB2; MRGX1-HEK293 calcium flux, Fluo-4, BAM8-22 antagonism; active compounds read low; AID 588676; B-score at 10 µM; 1.3% of 310,000 active;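 active means calcium-response B-score plate-corrected more than 3 library SD below zero, starting fluorescence within 5 deviations, no agonist response on first addition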;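 further: peak minus trough fluorescence over baseline after final BAM8-22 challenge near maximal dose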
Target sequence (Q96LB2 whole entry, looked up): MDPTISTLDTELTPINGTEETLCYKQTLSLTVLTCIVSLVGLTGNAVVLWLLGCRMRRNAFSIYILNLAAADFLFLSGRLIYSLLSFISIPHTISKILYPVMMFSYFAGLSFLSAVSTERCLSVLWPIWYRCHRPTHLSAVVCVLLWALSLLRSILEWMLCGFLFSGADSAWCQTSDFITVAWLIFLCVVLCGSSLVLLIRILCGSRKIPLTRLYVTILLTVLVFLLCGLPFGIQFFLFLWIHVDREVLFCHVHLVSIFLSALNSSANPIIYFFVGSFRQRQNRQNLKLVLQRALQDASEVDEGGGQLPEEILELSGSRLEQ
RGS4 block: inhibitors of human RGS4; HEK293 M3R/RGS4 inducible, Fluo-4 calcium flux; active compounds read high; triggered by carbachol at its EC20; B-score at 10 µM; P49798; 0.45% of 310,000 active;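 active means B-score, a plate-corrected calcium signal, over three deviations above library mean, with baseline fluorescence within five deviations of library mean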;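 further: RGS4 expression induced by doxycycline in cells with stable M3 receptor; B-score is computed from the integrated fluorescence ratio over baseline after carbachol; higher B-score means a larger calcium signal and so more RGS4 inhibition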
Target sequence (P49798 whole entry, looked up): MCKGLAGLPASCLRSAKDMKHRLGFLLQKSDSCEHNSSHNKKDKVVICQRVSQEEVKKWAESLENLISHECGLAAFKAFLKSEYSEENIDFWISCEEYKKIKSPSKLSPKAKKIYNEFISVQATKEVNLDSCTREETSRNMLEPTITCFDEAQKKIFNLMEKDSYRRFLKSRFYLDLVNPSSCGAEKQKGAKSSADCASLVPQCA
MrgX1 ag: human MrgX1 receptor agonism, primary screen; B-score at 10 µM; MrgX1-HEK293 cells, Fluo-4 calcium fluorescence, agonist mode; active compounds read high; Q96LB2; 0.44% of 310,000 active; AID 588627;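 active means calcium response B-score plate-corrected fluorescence ratio at least 3 library SD, with starting fluorescence B-score inside 5 SD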
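Material: MrgX1-expressing HEK293 cells / Dosing: compound as first of three additions / Incubation: overnight seeding, then 1 h dark dye loading / Signal: Fluo-4 NW calcium fluorescence / Evaluation: B-scored fluorescence response ratio / Benchmarks: positive and negative control wells on each plate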
MrgX1 PAM: allosterically activates human MrgX1 receptor signaling; Q96LB2; MrgX1-HEK293, Fluo-4 calcium flux, FDSS; active compounds read high; B-score at 10 µM; 0.63% of 310,000 active; AID 588675;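 active means plate-corrected calcium response at least 3 library SD above typical, normal starting fluorescence, not activating the receptor alone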;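 further: compound read alongside a low EC10 to EC30 dose of BAM8-22 agonist; peak minus trough fluorescence over baseline measured at the second addition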
MrgX1 ant reconf: human MrgX1 receptor antagonism, re-confirmation screen; shares compounds with MrgX1 antagonist; MrgX1-HEK293, BAM8-22 calcium flux, Fluo-4; active compounds read low; 19% of 2,300 active; remaining BAM8-22 calcium response % of control (active compounds read low), % at 10 µM;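 active means remaining agonist calcium response no higher than 100% minus 3 SD of agonist-only control wells, with starting fluorescence near control levels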;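 further: agonist BAM8-22 given at a near maximal EC90 to ECmax level; peak minus minimum fluorescence divided by baseline after agonist addition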
HEK293 Ca flux: MrgX1 antagonist counter-screen hit in parental HEK293 cells. shares compounds with MrgX1 antagonist. Fluo-4 calcium fluorescence, FDSS. fluorescence ratio F(max-min)/F0 at 10 µM. 2% of 4,000 active. AID 624111;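 active means duplicate-averaged calcium fluorescence ratio at least three times the standard deviation of buffer wells, a nonspecific response in parental cells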
HEK293 Ca counter: activity in parental HEK293 cells without MrgX1; shares compounds with MrgX1 antagonist; parental HEK293 calcium flux, Fluo-4 fluorescence ratio; active compounds read high; fluorescence ratio F(max-min)/F0 at 10 µM; 0.4% of 4,000 active; AID 624114;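 active means calcium fluorescence ratio, averaged over duplicates, at least 3 SD of the buffer-well ratio, meaning a nonspecific response in receptor-free cells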;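 further: untransfected parental HEK293 lacking MrgX1 used as counterscreen for MrgX1 allosteric activators; fluorescence change taken during the second addition on a kinetic imager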
HEK293 Ca cntr2: activity in parental HEK293 cells lacking MrgX1 receptor. Fluo-4 calcium fluorescence (FDSS); active compounds read high. 8.7% of 4,000 active. AID 624115. fluorescence ratio F(max-min)/F0 at 10 µM. shares compounds with MrgX1 antagonist;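 active means calcium fluorescence ratio at least three times the spread of buffer wells, meaning a non-specific response in parental cells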
* = called active by the depositor.

For O=S(=O)(c1ccccc1)N1CCN(Cc2cccc(Cl)c2)CC1 the results were Lipid droplet 2, MrgX1 antagonist -6.9*, MrgX1 ag inactive, MrgX1 PAM inactive, MrgX1 ant reconf inactive, HEK293 Ca flux inactive, HEK293 Ca counter inactive and HEK293 Ca cntr2 inactive.
For O=C(Nc1cccnc1)C1CCN(S(=O)(=O)c2ccc(Cl)cc2)CC1 the results were Lipid droplet -24, RGS4 act inactive, MrgX1 antagonist -7.9*, RGS4 block inactive, MrgX1 ag inactive, MrgX1 PAM inactive, MrgX1 ant reconf inactive, HEK293 Ca flux inactive, HEK293 Ca counter inactive and HEK293 Ca cntr2 inactive.
Cc1c(NC(=O)CN2C(=O)NC3(CCCCC3)C2=O)c(=O)n(-c2ccccc2)n1C was read as Lipid droplet -6, RGS4 act inactive, MrgX1 antagonist inactive, RGS4 block inactive, MrgX1 ag inactive and MrgX1 PAM inactive.
Cc1nc2sc(C(c3ccco3)N3CCC(C)CC3)c(O)n2n1 (stereo not drawn) was read as Lipid droplet -18, RGS4 act inactive, MrgX1 antagonist -5.2*, RGS4 block inactive, MrgX1 ag inactive, MrgX1 PAM inactive, MrgX1 ant reconf inactive, HEK293 Ca flux inactive, HEK293 Ca counter inactive and HEK293 Ca cntr2 inactive.
Screening COc1ccc2[nH]c(C(=O)O)c(NS(=O)(=O)c3ccc(C)cc3C)c2c1 returned Lipid droplet 15, RGS4 act inactive, MrgX1 antagonist inactive, RGS4 block inactive, MrgX1 ag inactive and MrgX1 PAM inactive.
`CN(/N=C/c1ccc(-c2ccc([N+](=O)[O-])cc2)o1)c1ccccc1` gave Lipid droplet 44, RGS4 act inactive, MrgX1 antagonist -11*, RGS4 block inactive, MrgX1 ag inactive, MrgX1 PAM inactive, MrgX1 ant reconf inactive, HEK293 Ca flux inactive, HEK293 Ca counter inactive and HEK293 Ca cntr2 inactive.
`COc1cc2cc(C)c(SCC(=O)N3CCN(C(=O)c4ccco4)CC3)nc2cc1OC` gave Lipid droplet -4, RGS4 act inactive, MrgX1 antagonist inactive, RGS4 block inactive, MrgX1 ag inactive and MrgX1 PAM inactive.
`Cc1ccc(C(=O)NCCCNC(=O)c2ccc(C)nc2)cc1` gave Lipid droplet -7, RGS4 act inactive, MrgX1 antagonist inactive, RGS4 block inactive, MrgX1 ag inactive and MrgX1 PAM inactive.
For CC1(C)N=C(SCC(=O)Nc2ccccc2)C(c2ccc(Cl)cc2)=N1 the results were Lipid droplet -32, RGS4 act inactive, MrgX1 antagonist inactive, RGS4 block inactive, MrgX1 ag inactive and MrgX1 PAM inactive.
Screening CC(Oc1ccc(Br)cc1)C(=O)Nc1ccc(N2CCOCC2)cc1N1CCOCC1 (stereo not drawn) returned RGS4 act inactive, MrgX1 antagonist inactive, RGS4 block inactive, MrgX1 ag inactive and MrgX1 PAM inactive.
O=C(Cn1c(NCCO)nc2ccccc21)NCC1CCCO1 (stereo not drawn) was read as Lipid droplet 7, RGS4 act inactive, MrgX1 antagonist -4.7*, RGS4 block inactive, MrgX1 ag inactive, MrgX1 PAM inactive, MrgX1 ant reconf inactive, HEK293 Ca flux inactive, HEK293 Ca counter inactive and HEK293 Ca cntr2 inactive.
